Test results taken from ChEMBL document CHEMBL1153420, “Discovery of novel 1-azoniabicyclo[2.2.2]octane muscarinic acetylcholine receptor antagonists” (J Med Chem, 2009).
Calls of active or inactive are those of the source. The rule behind the calls is not given here.

Tests used:
[1] = target: T1, Muscarinic acetylcholine receptor M3 (Homo sapiens, UniProt P20309); assay: Antagonist activity at human cloned muscarinic M3 receptor expressed in CHO cells assessed as inhibition of acetylcholine-induced calcium mobilization by FLIPR assay; format: functional, cell-based
Target sequence in this assay (P20309 whole entry): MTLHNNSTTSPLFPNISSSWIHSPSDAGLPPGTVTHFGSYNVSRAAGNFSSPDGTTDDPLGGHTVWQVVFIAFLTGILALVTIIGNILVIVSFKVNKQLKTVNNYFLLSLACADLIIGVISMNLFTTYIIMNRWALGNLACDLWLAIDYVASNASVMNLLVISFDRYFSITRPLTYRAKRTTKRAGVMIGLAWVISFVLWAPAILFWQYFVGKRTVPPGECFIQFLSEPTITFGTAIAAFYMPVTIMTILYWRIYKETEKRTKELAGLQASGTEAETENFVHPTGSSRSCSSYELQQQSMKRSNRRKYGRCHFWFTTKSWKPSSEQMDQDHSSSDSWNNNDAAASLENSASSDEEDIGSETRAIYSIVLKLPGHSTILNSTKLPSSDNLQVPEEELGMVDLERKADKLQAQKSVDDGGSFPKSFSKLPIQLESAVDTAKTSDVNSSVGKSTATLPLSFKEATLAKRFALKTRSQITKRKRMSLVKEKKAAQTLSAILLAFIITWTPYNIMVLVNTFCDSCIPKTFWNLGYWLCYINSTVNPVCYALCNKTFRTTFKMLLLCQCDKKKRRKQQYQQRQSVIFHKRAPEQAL

[2] = target: T1, Muscarinic acetylcholine receptor M3; assay: Antagonist activity at human cloned muscarinic M3 receptor expressed in CHO cells assessed as inhibition of acetylcholine-induced calcium mobilization by single concentration kinetic based-FLIPR assay; format: functional, cell-based; details: read-out: pA2 (converted)
Target sequence in this assay (P20309 whole entry): as above

[3] = target: T1, Muscarinic acetylcholine receptor M3; assay: Antagonist activity at human muscarinic M3 receptor assessed as offset time for 50% of carbachol-induced human bronchus contraction to return at 10 nM; format: functional
How it was run: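 Human bronchial strips (primary, secondary or tertiary airways, obtained at autopsy) were mounted in organ baths on force-displacement transducers. Strips were preincubated 2 h with 10 nM antagonist, then given increasing carbachol to […]. Antagonist was then removed and tissue superfused with carbachol-containing buffer while tension recovery was tracked. The result is minutes to 50% reversal of blockade (off t50).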
Target sequence in this assay (P20309 whole entry, looked up): as the sequence (P20309 whole entry) above

Mus musculus [4] = assay: Inhibition of methacholine-induced bronchoconstriction in intranasally single dosed conscious BALB/c mouse by plethysmography; format: functional
[5] = target: T2, Muscarinic acetylcholine receptor M1 (Homo sapiens, UniProt P11229); assay: Antagonist activity at human cloned muscarinic M1 receptor expressed in CHO cells assessed as inhibition of acetylcholine-induced calcium mobilization by single concentration kinetic based-FLIPR assay; format: functional, cell-based; details: read-out: pA2 (converted)
T2 sequence (P11229 whole entry): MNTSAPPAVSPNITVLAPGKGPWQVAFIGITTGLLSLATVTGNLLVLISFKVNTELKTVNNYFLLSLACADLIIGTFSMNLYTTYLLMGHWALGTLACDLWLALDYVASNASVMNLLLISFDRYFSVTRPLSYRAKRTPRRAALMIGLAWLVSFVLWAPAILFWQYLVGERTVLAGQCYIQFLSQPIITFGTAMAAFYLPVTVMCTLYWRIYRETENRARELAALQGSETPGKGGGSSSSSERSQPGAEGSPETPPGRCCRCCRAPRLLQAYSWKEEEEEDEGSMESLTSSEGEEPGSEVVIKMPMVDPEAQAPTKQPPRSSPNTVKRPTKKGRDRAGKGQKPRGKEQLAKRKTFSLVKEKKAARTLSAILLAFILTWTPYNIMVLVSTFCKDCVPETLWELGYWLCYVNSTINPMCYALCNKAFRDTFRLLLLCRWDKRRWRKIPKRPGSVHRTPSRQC

[6] = Clearance in rat plasma at 0.5 mg/kg, iv; format: ADME, organism-based; parameters: dose 0.5 mg/kg, route intravenous
How it was run: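 Rats received a single intravenous dose of 0.5 mg/kg; systemic plasma clearance was reported in ml/min/kg.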

[7] = target: T1, Muscarinic acetylcholine receptor M3; assay: Antagonist activity at human cloned muscarinic M3 receptor expressed in CHO cells assessed as reversible inhibition of acetylcholine-induced calcium mobilization for 90 mins measured after 180 mins of washout period by FLIPR assay; format: functional, cell-based
How it was run: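 CHO cells expressing cloned human M3 receptors were incubated 90 min with vehicle or 1.0, 10 or 100 nM compound, then washed out for 180 min with 18 buffer changes. Cells were then stimulated with ACh, and calcium mobilization was read by FLIPR. Reversibility was judged from ACh concentration-response curves against no-drug levels.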
Target sequence in this assay (P20309 whole entry, looked up): as the sequence (P20309 whole entry) above

[8] = target: T2, Muscarinic acetylcholine receptor M1; assay: Displacement of [3H]N-methyl scopolamine from human cloned muscarinic M1 receptor expressed in CHO cells coexpressing Gqi5 by scintillation proximity assay; format: cell-based
How it was run: (§1)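 Scintillation proximity assay on membranes from CHO cells expressing human M1, M2 or M3 receptors, competing against 0.5 nM [3H]-N-methyl scopolamine; Ki reported as mean of three independent assays.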

Mus musculus [9] = assay: Inhibition of methacholine-induced bronchoconstriction in intranasally single dosed conscious BALB/c mouse assessed as time to 50% loss of maximum protection at 0.05 ug by plethysmography; format: functional
How it was run: (§2)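 Conscious mice dosed intranasally in 50 µL vehicle (10% DMSO), then methacholine challenge; barometric plethysmography measured enhanced pause (Penh) at times from 15 min to 96 h after dosing; duration taken as time to 50% loss of maximum protection.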

[10] = target: T3, Muscarinic acetylcholine receptor M2 (Homo sapiens, UniProt P08172); assay: Displacement of [3H]N-methyl scopolamine from human cloned muscarinic M2 receptor expressed in CHO cells coexpressing Gqi5 by scintillation proximity assay; format: cell-based; how it was run: as §1
T3 sequence (P08172 whole entry): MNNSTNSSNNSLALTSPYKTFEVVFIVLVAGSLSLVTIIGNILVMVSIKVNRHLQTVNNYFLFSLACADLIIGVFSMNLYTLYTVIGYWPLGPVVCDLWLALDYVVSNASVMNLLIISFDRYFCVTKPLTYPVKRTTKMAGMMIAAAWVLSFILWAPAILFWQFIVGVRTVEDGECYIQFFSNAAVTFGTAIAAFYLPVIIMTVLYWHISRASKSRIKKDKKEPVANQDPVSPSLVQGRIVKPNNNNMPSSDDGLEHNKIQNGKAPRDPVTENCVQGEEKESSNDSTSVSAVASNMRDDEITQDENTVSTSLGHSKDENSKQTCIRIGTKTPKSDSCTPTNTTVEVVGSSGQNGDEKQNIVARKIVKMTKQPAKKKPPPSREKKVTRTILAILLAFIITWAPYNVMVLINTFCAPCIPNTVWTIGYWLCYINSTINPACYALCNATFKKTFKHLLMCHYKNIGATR

[11] = target: T3, Muscarinic acetylcholine receptor M2; assay: Antagonist activity at human cloned muscarinic M2 receptor expressed in CHO cells assessed as inhibition of acetylcholine-induced calcium mobilization by single concentration kinetic based-FLIPR assay; format: functional, cell-based; details: read-out: pA2 (converted)
[12] = Clearance in rat plasma at 3.5 mg/kg, iv; format: ADME, organism-based; parameters: dose 3.5 mg/kg, route intravenous
How it was run: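 Systemic plasma clearance in rat after intravenous dosing.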

[13] = target: T1, Muscarinic acetylcholine receptor M3; assay: Displacement of [3H]N-methyl scopolamine from human cloned muscarinic M3 receptor expressed in CHO cells coexpressing Gqi5 by scintillation proximity assay; format: cell-based
Target sequence in this assay (P20309 whole entry): as the sequence (P20309 whole entry) above

[14] = target: T1, Muscarinic acetylcholine receptor M3; assay: Antagonist activity at human muscarinic M3 receptor assessed as inhibition of carbachol-induced bronchus contraction; format: functional; details: read-out: pA2 (converted)
Target sequence in this assay (P20309 whole entry): as the sequence (P20309 whole entry) above

Mus musculus [15] = assay: Inhibition of methacholine-induced bronchoconstriction in intranasally single dosed conscious BALB/c mouse assessed as time to 50% loss of maximum protection at 0.5 ug by plethysmography; format: functional; how it was run: as §2

| SMILES | IC50 [1] | Kb [2] | other results |
| --- | --- | --- | --- |
| OC(c1ccccc1)(c1ccccc1)C1CC2CCN1CC2 (stereo not drawn) | 6600 nM | – | – |
| OC(c1ccccc1)(c1ccccc1)C1C[N+]2(CCc3ccccc3)CCC1CC2 (stereo not drawn) | 2820 nM | – | – |
| OC(c1ccccc1)(c1ccccc1)C12CCN(CC1)CC2 | 1070 nM | – | – |
| COCC[N+]12CCC(C(O)(c3ccccc3)c3ccccc3)(CC1)CC2 | 30 nM | – | – |
| OCC[N+]12CCC(C(O)(c3ccccc3)c3ccccc3)(CC1)CC2 | 486 nM | – | – |
| Cc1ccccc1COCC[N+]12CCC(C(O)(c3ccccc3)c3ccccc3)(CC1)CC2 | 13 nM | 3.98 nM | – |
| OC(c1ccccc1)(c1ccccc1)C12CC[N+](CCOc3ccccc3)(CC1)CC2 | < 10 nM | 0.794 nM | – |
| OC(c1ccccc1)(c1ccccc1)C12CC[N+](CCCCOc3ccccc3)(CC1)CC2 | 9.5 nM | 10 nM | – |
| OC(c1ccccc1)(c1ccccc1)C12CC[N+](CCOCc3ccccc3F)(CC1)CC2 | < 10 nM | 0.0398 nM | – |
| OC(c1ccccc1)(c1ccccc1)C12CC[N+](CCOCc3ccccc3)(CC1)CC2.[Br-] [UMECLIDINIUM BROMIDE] | – | – | Activity [3]: 145 min; ED50 (Mus musculus [4]): 0.02 µg; Kb [5]: 0.316 nM; clearance [6]: 92 mL/min/kg; Activity [7]: Active; Ki [8]: 0.16 nM; Activity (Mus musculus [9]): >48 h; Ki [10]: 0.15 nM; Kb [11]: 0.0316 nM |
| COc1cccc(COCC[N+]23CCC(C(O)(c4ccccc4)c4ccccc4)(CC2)CC3)c1 | < 10 nM | 2 nM | – |
| CC[N+]12CCC(C(O)(c3ccccc3)c3ccccc3)(CC1)CC2 | 104 nM | – | – |
| N#CC(c1ccccc1)(c1ccccc1)C12CC[N+](CCOCc3ccccc3)(CC1)C2 | < 10 nM | 0.501 nM | – |
| OC(c1ccccc1)(c1ccccc1)C12CC[N+](CCCCc3ccccc3)(CC1)CC2 | < 10 nM | 0.501 nM | – |
| OC(c1ccccc1)(c1ccccc1)C12CC[N+](CCOCc3cccc(F)c3)(CC1)CC2 | < 10 nM | 0.0251 nM | – |
| OCCC[N+]12CCC(C(O)(c3ccccc3)c3ccccc3)(CC1)CC2 | 29500 nM | – | – |
| OC(c1ccccc1)(c1ccccc1)C1CN2CCC1CC2 (stereo not drawn) | 1100 nM | – | – |
| OC(CC1CN2CCC1CC2)(c1ccccc1)c1ccccc1 (stereo not drawn) | 145 nM | – | – |
| Cc1cccc(COCC[N+]23CCC(C(O)(c4ccccc4)c4ccccc4)(CC2)CC3)c1 | < 10 nM | 0.1 nM | – |
| OC(c1ccccc1)(c1ccccc1)C12CC[N+](CCOCc3cccc(Br)c3)(CC1)CC2 | < 10 nM | 0.126 nM | – |
| OC(c1cccc(F)c1)(c1cccc(F)c1)C12CC[N+](CCOCc3ccccc3)(CC1)CC2 | < 10 nM | 0.251 nM | – |
| CCCC[N+]12CCC(C(O)(c3ccccc3)c3ccccc3)(CC1)CC2 | 135 nM | – | – |

| SMILES | IC50 [1] | Kb [2] | other results |
| --- | --- | --- | --- |
| OC(CC1C[N+]2(CCc3ccccc3)CCC1CC2)(c1ccccc1)c1ccccc1 (stereo not drawn) | 122 nM | – | – |
| COc1cccc(C(O)(c2cccc(OC)c2)C23CC[N+](CCOCc4ccccc4)(CC2)CC3)c1 | 17 nM | – | – |
| OC(c1ccccc1)(c1ccccc1)C12CC[N+](CCCOc3ccccc3)(CC1)CC2.[Br-] | < 10 nM | – | Activity [3]: 57 min; ED50 (Mus musculus [4]): 0.08 µg; Kb [5]: 3.16 nM; clearance [12]: 37 mL/min/kg; Activity [7]: inactive; Ki [8]: 0.64 nM; Ki [13]: 0.13 nM; Kb [14]: 1.26 nM; Ki [10]: 0.94 nM; Kb [11]: 1.26 nM; Activity (Mus musculus [15]): 34 h |
| Cc1ccc(C(O)(c2ccc(C)cc2)C23CC[N+](CCOCc4ccccc4)(CC2)CC3)cc1 | 12 nM | – | – |
| C[N+]12CCC(C(O)(c3ccccc3)c3ccccc3)(CC1)CC2 | 935 nM | – | – |
| COc1ccc(C(O)(c2ccc(OC)cc2)C23CC[N+](CCOCc4ccccc4)(CC2)CC3)cc1 | 36 nM | – | – |
| OC(c1ccc(F)cc1)(c1ccc(F)cc1)C12CC[N+](CCOCc3ccccc3)(CC1)CC2 | < 10 nM | 0.0631 nM | – |
| OC(c1ccccc1)(c1ccccc1)C12CC[N+](CCOCc3ccc(Cl)cc3)(CC1)CC2 | < 10 nM | 0.0631 nM | – |
| OC(c1ccccc1)(c1ccccc1)C12CC[N+](CCOCc3ccc(F)cc3)(CC1)CC2 | < 10 nM | 0.0794 nM | – |
| OC(c1ccccc1)(c1ccccc1)C12CC[N+](CCOCc3ccccc3Br)(CC1)CC2 | 22 nM | 3.16 nM | – |
| OC(c1ccccc1)(c1ccccc1)C12CC[N+](CCOCc3ccc(Br)cc3)(CC1)CC2 | < 10 nM | 0.0398 nM | – |
| COCCC[N+]12CCC(C(O)(c3ccccc3)c3ccccc3)(CC1)CC2 | 829 nM | – | – |
| OC(c1ccccc1)(c1ccccc1)C12CC[N+](CCOCc3ccccc3)(CC1)C2 | < 10 nM | 0.398 nM | – |
| N#Cc1ccccc1COCC[N+]12CCC(C(O)(c3ccccc3)c3ccccc3)(CC1)CC2 | 5400 nM | – | – |
| OC(c1ccccc1)(c1ccccc1)C12CC[N+](CCCCCOc3ccccc3)(CC1)CC2 | 306 nM | – | – |
| CC(C)(C)c1ccc(COCC[N+]23CCC(C(O)(c4ccccc4)c4ccccc4)(CC2)CC3)cc1 | 39 nM | – | – |
| OC(c1ccccc1)(c1ccccc1)C12CC[N+](CCc3ccccc3)(CC1)CC2 | 87 nM | – | – |
| OC(c1ccccc1)(c1ccccc1)C12CC[N+](CC3CC3)(CC1)CC2 | 1960 nM | – | – |
| N#Cc1ccc(COCC[N+]23CCC(C(O)(c4ccccc4)c4ccccc4)(CC2)CC3)cc1 | < 10 nM | 0.398 nM | – |
| Cc1ccc(COCC[N+]23CCC(C(O)(c4ccccc4)c4ccccc4)(CC2)CC3)cc1 | < 10 nM | 0.0398 nM | – |
| CCC[N+]12CCC(C(O)(c3ccccc3)c3ccccc3)(CC1)CC2 | 208 nM | – | – |
| NCC[N+]12CCC(C(O)(c3ccccc3)c3ccccc3)(CC1)CC2 | 850 nM | 0.398 nM | – |
